The source made the active and inactive calls. The rule behind the calls is not given here.

Common to all, as to assay type: functional
Assay [1] has as its system Radish. Kind of assay: Pre-emergence herbicidal activity against Raphanus sativus var.Long scarlet (radish) seeds assessed as root length at 0.1 mol/l at 25 degC after 72 hr by laboratory-based agar medium bioassay relative to 1,8-Cineole. In a few lines:
(§1)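 Agar-plate assay as above: compound in organic solvent evaporated onto Ca/B water agar, 10 seeds × 5 dishes, 72 h at 25 °C in light. Germination, root length or shoot length at 0.1 mol L^-1 expressed relative to 1,8-cineole.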

Assay [2] concerns Lolium rigidum. Kind of assay: Pre-emergence herbicidal activity against Lolium rigidum seeds assessed as root length at 0.1 mol/l at 25 degC after 72 hr by laboratory-based agar medium bioassay relative to control. In a few lines:
(§2)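 Solutions tested at 1 to 1 × 10^-4 mol L^-1. 10 seeds/dish, 5 randomized replicate dishes angled ~70°. Incubated 72 h at 25 °C in light. Solvent and no-solvent controls. Germination, root length and shoot length recorded.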

Assay [3] concerns Radish. Kind of assay: Pre-emergence herbicidal activity against Raphanus sativus var.Long scarlet (radish) seeds assessed as concentration required to suppress shoot growth at 25 degC after 72 hr by laboratory-based agar medium bioassay.
The subject of assay [4] is Lolium rigidum. Kind of assay: Pre-emergence herbicidal activity against Lolium rigidum seeds assessed as concentration required to suppress seed germination at 25 degC after 72 hr by laboratory-based agar medium bioassay.
Assay [5] relates to Lolium rigidum. Kind of assay: Pre-emergence herbicidal activity against Lolium rigidum seeds assessed as shoot length at 0.1 mol/l at 25 degC after 72 hr by laboratory-based agar medium bioassay relative to 1,8-Cineole. In a few lines:
as §1

Assay [6] deals with Radish. Kind of assay: Pre-emergence herbicidal activity against Raphanus sativus var.Long scarlet (radish) seeds assessed as seed germination at 0.1 mol/l at 25 degC after 72 hr by laboratory-based agar medium bioassay relative to control. In a few lines: as §2
The subject of assay [7] is Radish. Kind of assay: Pre-emergence herbicidal activity against Raphanus sativus var.Long scarlet (radish) seeds assessed as shoot length at 0.1 mol/l at 25 degC after 72 hr by laboratory-based agar medium bioassay relative to control. In a few lines: as §2
Assay [8] relates to Lolium rigidum. Kind of assay: Pre-emergence herbicidal activity against Lolium rigidum seeds assessed as concentration required to suppress root growth at 25 degC after 72 hr by laboratory-based agar medium bioassay.
In assay [9] the test system is Radish. Kind of assay: Pre-emergence herbicidal activity against Raphanus sativus var.Long scarlet (radish) seeds assessed as root length at 0.1 mol/l at 25 degC after 72 hr by laboratory-based agar medium bioassay relative to control. In a few lines: as §2
In assay [10] the test system is Lolium rigidum. Kind of assay: Pre-emergence herbicidal activity against Lolium rigidum seeds assessed as root length at 0.1 mol/l at 25 degC after 72 hr by laboratory-based agar medium bioassay relative to 1,8-Cineole. In a few lines: as §1
Assay [11] concerns Lolium rigidum. Kind of assay: Pre-emergence herbicidal activity against Lolium rigidum seeds assessed as shoot length at 0.1 mol/l at 25 degC after 72 hr by laboratory-based agar medium bioassay relative to control. In a few lines:
as §2

The subject of assay [12] is Lolium rigidum. Kind of assay: Pre-emergence herbicidal activity against Lolium rigidum seeds assessed as seed germination at 0.1 mol/l at 25 degC after 72 hr by laboratory-based agar medium bioassay relative to 1,8-Cineole. In a few lines: as §1
The test system of assay [13] is Lolium rigidum. Kind of assay: Pre-emergence herbicidal activity against Lolium rigidum seeds assessed as concentration required to suppress shoot growth at 25 degC after 72 hr by laboratory-based agar medium bioassay.
Assay [14] concerns Radish. Kind of assay: Pre-emergence herbicidal activity against Raphanus sativus var.Long scarlet (radish) seeds assessed as concentration required to suppress root growth at 25 degC after 72 hr by laboratory-based agar medium bioassay.
In assay [15] the test system is Radish. Kind of assay: Pre-emergence herbicidal activity against Raphanus sativus var.Long scarlet (radish) seeds assessed as shoot length at 0.1 mol/l at 25 degC after 72 hr by laboratory-based agar medium bioassay relative to 1,8-Cineole. In a few lines: as §1
Assay [16] concerns Lolium rigidum. Kind of assay: Pre-emergence herbicidal activity against Lolium rigidum seeds assessed as seed germination at 0.1 mol/l at 25 degC after 72 hr by laboratory-based agar medium bioassay relative to control. In a few lines:
as §2

Assay [17] deals with Radish. Kind of assay: Pre-emergence herbicidal activity against Raphanus sativus var.Long scarlet (radish) seeds assessed as concentration required to suppress seed germination at 25 degC after 72 hr by laboratory-based agar medium bioassay.
The test system of assay [18] is Radish. Kind of assay: Pre-emergence herbicidal activity against Raphanus sativus var.Long scarlet (radish) seeds assessed as seed germination at 0.1 mol/l at 25 degC after 72 hr by laboratory-based agar medium bioassay relative to 1,8-Cineole. In a few lines:
as §1

As for `CCCC(=O)O` [BUTYRIC ACID], the inhibition entry in assay [1], in [5], in assay [10], in assay [12], in assay [15] and in assay [18] was “Active” in each case. The Activity in assay [2] is reported as 0%; in assay [3], 0.01 mol/L; in assay [4] it was 0.01 mol/L; in assay [6] it was 0%; in [7], 0%; in assay [8] it was 0.01 mol/L. In addition, the Activity in assay [9] is 0%; in [11], 0%; in assay [13], 0.1 mol/L; in assay [14] it was 0.01 mol/L; in assay [16] it was 0%; in [17] it was 0.1 mol/L.

Take `O=C(O)c1ccccc1` [BENZOIC ACID]: the inhibition result in assay [1], in [5], in assay [10], in [12], in [15] and in assay [18] was “Active” in each case. Besides, the Activity turned out to be 0% in assay [2]; 0.01 mol/L in [3]; 0.01 mol/L in [4]; 0% in [6]; 0% in [7]; 0.0001 mol/L in [8]. The Activity came to 0% in assay [9]; 0% in assay [11]; 0.0001 mol/L in [13]; 0.01 mol/L in [14]; 0% in [16]; 0.1 mol/L in assay [17].

Consider `CC(=O)O` [ACETIC ACID], for which the inhibition entry in assay [1], in [5], in assay [10], in assay [12], in assay [15] and in [18] was “Active” throughout. For the same compound, the Activity in assay [2] was found to be 0%; in [3] it was 0.1 mol/L; in assay [4] it was 0.1 mol/L; in assay [6], 0%; in assay [7], 0%; in [8] it was 0.01 mol/L. The Activity was found to be 0% in [9]; 0% in assay [11]; 0.01 mol/L in [13]; 0.1 mol/L in assay [14]; 0% in assay [16]; 0.1 mol/L in [17].

`CC(=O)O[C@@H]1C[C@@]2(C(C)C)CC[C@@]1(C)O2` (racemic) [2-exo-acetoxy-1,4-cineole]: the Ratio in [1] worked out at 3.5; in assay [18] it was 7.5. Also, the Activity came to 0% in assay [2]; 0.01 mol/L in assay [3]; 0.1 mol/L in assay [4]; 4.5% in [6]; 0% in assay [7]; 0.01 mol/L in assay [8]. For the same compound, the Activity in [9] worked out at 2.7%; in [11], 0%; in assay [13], 0.01 mol/L; in assay [14], 0.01 mol/L; in assay [16], 0%; in [17] it was 0.01 mol/L. Moreover, the inhibition result in assay [5], in [10], in assay [12] and in assay [15] was “Active” in each case.

With `CC(C)(C)CC(=O)O` [T-BUTYLACETIC ACID], the inhibition entry in assay [1], in assay [5], in assay [10], in assay [12], in assay [15] and in [18] was “Active” each time. The Activity is 0% in [2]; 0.1 mol/L in assay [3]; 0.01 mol/L in assay [4]; 0% in assay [6]; 0% in [7]; 0.0001 mol/L in [8]. Also, the Activity in assay [9] is 0%; in assay [11], 0%; in assay [13], 0.0001 mol/L; in [14], 0.01 mol/L; in assay [16], 0%; in assay [17] it was 0.1 mol/L.

Consider `CCCC(=O)O[C@@H]1C[C@@]2(C(C)C)CC[C@@]1(C)O2` (racemic) [2-exo-butoxy-1,4-cineole], for which the inhibition entry in assay [1], in assay [15] and in assay [18] was “Active” each time.

`CC(C)[C@]12CC[C@@](C)(O1)[C@H](OC(=O)CC(C)(C)C)C2` (racemic) [2-exo-t-butylacetoxy-1,4-cineole]: the Ratio in [1] amounted to 0.7; in assay [15], 0.9; in [18] it was 0.8. For the same compound, the Activity was 0.01 mol/L in assay [3]; 0.1 mol/L in assay [4]; 42.9% in [6]; 71.2% in assay [7]; 0.01 mol/L in assay [8]; 55.8% in assay [9]. Further, the Activity in [13] is 0.1 mol/L; in [14], 0.01 mol/L; in assay [17], 0.1 mol/L.

Consider `CC1(C)O[C@]2(C)CC[C@@H]1[C@@H](O)C2` (racemic) [3-exo-hydroxy-1,8-cineole], for which the Ratio in assay [1] was 1.4; in assay [5], 2.8; in assay [10] it was 1.3; in assay [12] it was 11.6; in [15], 1.4; in assay [18], 14.2. Moreover, the Activity in assay [2] turned out to be 16.6%; in assay [3], 0.1 mol/L; in assay [4], 0.1 mol/L; in assay [6] it was 2.4%; in assay [7], 46.5%; in [8], 0.1 mol/L. For the same compound, the Activity in assay [9] is on record as 26.8%; in assay [11], 10.2%; in assay [13] it was 0.01 mol/L; in [14] it was 0.01 mol/L; in assay [16], 2.6%; in [17], 0.1 mol/L.

For the compound `CCCCCC(=O)O` [HEXANOATE], the inhibition result in [1], in [5], in assay [10], in [12], in assay [15] and in assay [18] was “Active” throughout. Further, the Activity in assay [2] is 0%; in assay [3], 0.1 mol/L; in assay [4], 0.01 mol/L; in assay [6], 0%; in assay [7] it was 0%; in [8], 0.0001 mol/L. Moreover, the Activity is listed as 0% in [9]; 0% in assay [11]; 0.0001 mol/L in [13]; 0.001 mol/L in [14]; 0% in [16]; 0.1 mol/L in assay [17].

`CC1(C)OC2(C)CC[C@H]1C[C@H]2O` (single isomer, unassigned) [2-endo-hydroxy-1,8-cineole]: the Ratio worked out at 5.5 in [1]; 1.8 in assay [5]; 0.6 in [10]; 0.6 in [12]; 13.1 in assay [18]. Moreover, the Activity in [2] worked out at 39.5%; in assay [3], 0.1 mol/L; in [4], 0.1 mol/L; in assay [6] it was 2.6%; in assay [7], 0%; in [8], 0.1 mol/L. The Activity in assay [9] amounted to 6.8%; in assay [11] it was 15.4%; in assay [13], 0.01 mol/L; in assay [14], 0.01 mol/L; in assay [16], 51.5%; in [17] it was 0.01 mol/L. Also, in assay [15], the inhibition entry was “Active”.

These data come from ChEMBL document CHEMBL3045579, “Herbicidal activity of cineole derivatives” (2010).
